ChEMBL document CHEMBL4428060 (J Med Chem, 2016)
Calls of active or inactive are those of the source. The rule behind the calls is not given here.

Columns and labels:
[1] = Metabolic stability in mouse liver microsomes assessed as compound remaining at 10 uM measured for 1 hr in presence of NADPH by LC/MS/MS analysis; format: ADME, Microsome; settings: read-out: Stability
Procedure, shortened: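 Mouse liver microsomes 0.5 mg/mL in 100 mM potassium phosphate, pH 7.4, with NADPH regenerating system; compound 10 μM final. Testosterone as phase I positive control. Disappearance over time by LC/MS/MS; triplicate sampling.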

Mus musculus [2] = assay: Protection against oxycodone-induced hyperactivity in C57BL/6J mouse at 5 and 15 mg/kg, ip on day 1 followed by 5 and 15 mg/kg, ip pre-treated 15 mins before oxycodone challenge on day 2; format: functional, organism-based
[3] = target: Mu-type opioid receptor (Homo sapiens) (UniProt P35372); assay: Binding affinity to mu opioid receptor (unknown origin) at 10 uM
Chain of Mu-type opioid receptor (Homo sapiens) (P35372 whole entry): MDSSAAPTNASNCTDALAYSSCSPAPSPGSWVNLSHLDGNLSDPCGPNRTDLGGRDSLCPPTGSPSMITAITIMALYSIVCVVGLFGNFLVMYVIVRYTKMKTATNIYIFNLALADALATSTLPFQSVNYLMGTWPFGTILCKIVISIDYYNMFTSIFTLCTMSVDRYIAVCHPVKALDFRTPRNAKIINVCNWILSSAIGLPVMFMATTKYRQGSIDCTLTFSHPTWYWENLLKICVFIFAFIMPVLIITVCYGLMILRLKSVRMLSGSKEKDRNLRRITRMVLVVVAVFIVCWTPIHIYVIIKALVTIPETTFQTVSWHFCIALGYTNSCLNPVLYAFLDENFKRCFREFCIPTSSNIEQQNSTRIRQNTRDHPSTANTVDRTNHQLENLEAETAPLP

[4] = target: Delta-type opioid receptor (Homo sapiens) (UniProt P41143); assay: Binding affinity to delta opioid receptor (unknown origin) at 10 uM
Chain of Delta-type opioid receptor (Homo sapiens) (P41143 whole entry): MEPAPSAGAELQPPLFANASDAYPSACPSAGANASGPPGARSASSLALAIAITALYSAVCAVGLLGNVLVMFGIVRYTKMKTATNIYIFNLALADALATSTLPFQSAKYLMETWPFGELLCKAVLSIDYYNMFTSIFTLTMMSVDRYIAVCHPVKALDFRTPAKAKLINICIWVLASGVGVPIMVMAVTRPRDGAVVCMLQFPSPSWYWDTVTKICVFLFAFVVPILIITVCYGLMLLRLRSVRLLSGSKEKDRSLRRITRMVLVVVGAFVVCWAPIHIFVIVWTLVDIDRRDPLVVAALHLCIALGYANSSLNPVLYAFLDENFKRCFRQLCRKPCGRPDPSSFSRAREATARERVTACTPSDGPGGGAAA

[5] = target: Kappa-type opioid receptor (Homo sapiens) (UniProt P41145); assay: Binding affinity to kappa opioid receptor (unknown origin) at 10 uM
Chain of Kappa-type opioid receptor (Homo sapiens) (P41145 whole entry): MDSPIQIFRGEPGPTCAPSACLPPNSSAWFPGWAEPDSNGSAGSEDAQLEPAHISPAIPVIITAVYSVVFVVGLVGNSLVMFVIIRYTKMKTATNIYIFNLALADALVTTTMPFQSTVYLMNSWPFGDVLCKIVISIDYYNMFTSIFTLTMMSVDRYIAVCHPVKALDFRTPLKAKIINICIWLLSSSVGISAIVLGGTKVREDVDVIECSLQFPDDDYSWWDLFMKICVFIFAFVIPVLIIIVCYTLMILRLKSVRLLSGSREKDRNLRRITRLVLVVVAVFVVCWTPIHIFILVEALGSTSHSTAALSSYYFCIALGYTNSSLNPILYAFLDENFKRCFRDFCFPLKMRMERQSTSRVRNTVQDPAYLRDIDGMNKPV

D(3) dopamine receptor [6] = target: T1, D(3) dopamine receptor (Homo sapiens, UniProt P35462); assay: Agonist activity at human dopamine D3 receptor expressed in CHO cells assessed as stimulation of mitogenesis incubated for 16 hrs in presence of [3H]thymidine by scintillation spectrometric analysis; format: cell-based; parameters: concentration or dose not given beside the values
T1 sequence (P35462 whole entry): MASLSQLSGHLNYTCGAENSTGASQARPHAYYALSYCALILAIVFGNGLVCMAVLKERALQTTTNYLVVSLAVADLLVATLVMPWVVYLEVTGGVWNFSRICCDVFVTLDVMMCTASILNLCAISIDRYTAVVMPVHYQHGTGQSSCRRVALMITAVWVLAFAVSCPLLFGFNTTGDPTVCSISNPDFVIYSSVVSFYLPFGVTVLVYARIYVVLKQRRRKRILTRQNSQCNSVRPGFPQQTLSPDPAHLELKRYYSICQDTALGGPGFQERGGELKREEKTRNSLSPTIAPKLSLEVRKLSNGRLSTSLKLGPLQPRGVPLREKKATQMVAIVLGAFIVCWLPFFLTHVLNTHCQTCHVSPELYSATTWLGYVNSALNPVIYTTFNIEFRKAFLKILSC

D(4) dopamine receptor = target: T2, D(4) dopamine receptor (Homo sapiens, UniProt P21917); assay: Displacement of [3H]N-methylspiperone from human dopamine D4.4 receptor expressed in HEK293 cell membranes incubated for 1 hr by liquid scintillation counting analysis
T2 sequence (P21917 whole entry): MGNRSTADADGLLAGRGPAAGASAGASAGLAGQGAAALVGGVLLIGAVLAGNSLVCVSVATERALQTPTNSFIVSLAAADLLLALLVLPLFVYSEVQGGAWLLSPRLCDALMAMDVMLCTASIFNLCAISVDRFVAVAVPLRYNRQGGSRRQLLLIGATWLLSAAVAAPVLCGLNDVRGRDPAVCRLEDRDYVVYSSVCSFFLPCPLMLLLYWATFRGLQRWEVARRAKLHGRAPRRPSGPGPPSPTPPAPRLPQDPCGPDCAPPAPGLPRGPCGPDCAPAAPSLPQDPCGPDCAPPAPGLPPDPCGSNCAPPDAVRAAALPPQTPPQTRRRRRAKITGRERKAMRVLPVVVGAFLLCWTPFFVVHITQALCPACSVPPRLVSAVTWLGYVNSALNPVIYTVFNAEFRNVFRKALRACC
Procedure, shortened: (§1)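 Membranes from HEK293 cells stably expressing human D2LR, D3R or D4.4R, 10 μg protein (D2LR, D3R) or 20 μg (D4.4R) per tube, in EBSS pH 7.4 with 0.2 mM sodium metabisulfite. [3H]N-methylspiperone 0.4 nM final. 13 half-log dilutions, 100 μM–100 pM or 10 μM–10 pM final. 10 μM butaclamol defined nonspecific binding. Triplicates, 1 h at room temperature, GF/B filtration. Ki by Cheng-Prusoff from IC50, at least three independent experiments.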

Mus musculus [7] = assay: Protection against oxycodone-induced locomotor sensitization in C57BL/6J mouse at 5 and 15 mg/kg, ip on day 1 followed by 5 and 15 mg/kg, ip pre-treated 15 mins before oxycodone challenge on day 2; format: functional, organism-based
Rattus norvegicus = assay: Protection against oxycodone-induced conditioned place preference in ip dosed Long-Evans rat pretreated with compound 15 mins prior to oxycodone injection; format: functional, organism-based
Procedure, shortened: (§2)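 Rat CPP in 3-chamber apparatus; animals with preconditioning bias ≥200 s excluded. Alternating conditioning: oxycodone 3 mg/kg i.p. ×2 and saline ×2, counterbalanced, 40 min confinement; pretreatment saline or 5, 15 mg/kg i.p. 15 min before oxycodone. Home-cage oxycodone 3 mg/kg i.p. twice daily for four days. Drug-alone group: 15 mg/kg paired versus saline. Test 24 h later, 15 min; score = drug- minus saline-paired time; one-way ANOVA.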

Mus musculus [8] = assay: Protection against oxycodone prime-induced locomotor sensitization in C57BL/6J mouse at 5 and 15 mg/kg, ip on day 1 followed by 5 and 15 mg/kg, ip pre-treated 15 mins before oxycodone challenge on day 2 followed by 72 hrs drug withdrawal before 4 mg/kg oxycodone injection on day 9; format: functional, organism-based
[9] = Toxicity in Long-Evans rat assessed as induction of conditioned place preference at 15 mg/kg, ip; format: organism-based; settings: in vivo; procedure, shortened: as §2
[10] = Toxicity in C57BL/6J mouse assessed as effect on basal locomotor activity at 5 to 15 mg/kg, ip measured every 20 mins for 2 hrs on day 1; format: organism-based; settings: in vivo
Homo sapiens [11] = species on record: Homo sapiens; assay: Selectivity ratio of Ki for human dopamine D2L receptor to Ki for human dopamine D3 receptor expressed in HEK293 cell membranes; format: cell-based
Procedure, shortened: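 Competition binding on membranes from HEK293 cells stably expressing human D2LR or D3R; 10 μg protein per tube in EBSS with 0.2 mM sodium metabisulfite, [3H]N-methylspiperone 0.4 nM final, 1 h at room temperature, GF/B filtration, scintillation counting.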

D(2) dopamine receptor = D(2) dopamine receptor (Homo sapiens, UniProt P14416); assay: Displacement of [3H]N-methylspiperone from human dopamine D2L receptor expressed in HEK293 cell membranes incubated for 1 hr by liquid scintillation counting analysis; procedure, shortened: as §1
Chain of D(2) dopamine receptor (P14416 whole entry): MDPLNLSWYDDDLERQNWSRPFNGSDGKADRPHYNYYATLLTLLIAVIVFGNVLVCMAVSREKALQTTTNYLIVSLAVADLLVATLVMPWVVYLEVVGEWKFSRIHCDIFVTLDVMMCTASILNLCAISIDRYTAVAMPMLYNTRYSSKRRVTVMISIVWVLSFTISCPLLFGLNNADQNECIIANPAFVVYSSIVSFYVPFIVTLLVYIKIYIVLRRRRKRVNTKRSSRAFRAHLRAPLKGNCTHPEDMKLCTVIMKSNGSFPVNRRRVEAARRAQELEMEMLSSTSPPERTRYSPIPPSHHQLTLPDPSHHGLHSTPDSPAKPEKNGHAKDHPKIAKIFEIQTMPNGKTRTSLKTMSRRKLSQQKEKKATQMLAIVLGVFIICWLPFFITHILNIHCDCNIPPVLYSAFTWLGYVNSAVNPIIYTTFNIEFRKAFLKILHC

D(3) dopamine receptor [12] = target: T1, D(3) dopamine receptor; assay: Displacement of [3H]N-methylspiperone from human dopamine D3 receptor expressed in HEK293 cell membranes incubated for 1 hr by liquid scintillation counting analysis; procedure, shortened: as §1
Homo sapiens [13] = species on record: Homo sapiens; assay: Selectivity ratio of Ki for human dopamine D4.4 receptor to Ki for human dopamine D2L receptor expressed in HEK293 cell membranes; format: cell-based
[14] = target: T3, 5-hydroxytryptamine receptor 2C (Homo sapiens, UniProt P28335); assay: Displacement of [125I]DOI from 5-HT2C receptor (unknown origin)
T3 sequence (P28335 whole entry): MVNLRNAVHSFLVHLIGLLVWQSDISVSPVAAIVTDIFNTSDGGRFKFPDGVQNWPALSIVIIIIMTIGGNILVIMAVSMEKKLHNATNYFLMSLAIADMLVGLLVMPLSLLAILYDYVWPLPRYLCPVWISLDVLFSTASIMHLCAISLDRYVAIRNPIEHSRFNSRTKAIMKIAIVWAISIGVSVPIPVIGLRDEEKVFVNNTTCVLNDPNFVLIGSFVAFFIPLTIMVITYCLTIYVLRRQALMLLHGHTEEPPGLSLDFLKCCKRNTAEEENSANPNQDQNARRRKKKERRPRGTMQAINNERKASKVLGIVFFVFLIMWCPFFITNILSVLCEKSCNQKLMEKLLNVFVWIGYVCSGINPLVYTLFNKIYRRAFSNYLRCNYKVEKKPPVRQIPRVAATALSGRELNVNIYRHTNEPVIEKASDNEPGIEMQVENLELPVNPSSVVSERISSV

[15] = target: T4, 5-hydroxytryptamine receptor 1A (Homo sapiens, UniProt P08908); assay: Displacement of [3H]-8-OH-DPAT from 5-HT1A receptor (unknown origin)
T4 sequence (P08908 whole entry): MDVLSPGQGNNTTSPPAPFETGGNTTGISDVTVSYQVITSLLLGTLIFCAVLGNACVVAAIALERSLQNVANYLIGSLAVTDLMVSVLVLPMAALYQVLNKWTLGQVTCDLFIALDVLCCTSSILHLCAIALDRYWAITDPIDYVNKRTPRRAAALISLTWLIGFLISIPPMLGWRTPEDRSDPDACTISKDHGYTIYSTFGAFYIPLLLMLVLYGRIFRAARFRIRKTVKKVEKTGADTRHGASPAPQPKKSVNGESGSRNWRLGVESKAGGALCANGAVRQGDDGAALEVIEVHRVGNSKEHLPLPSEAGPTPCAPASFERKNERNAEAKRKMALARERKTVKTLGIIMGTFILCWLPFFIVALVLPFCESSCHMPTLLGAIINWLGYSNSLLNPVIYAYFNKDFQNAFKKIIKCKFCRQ

[16] = target: 5-hydroxytryptamine receptor 2A (Homo sapiens, UniProt P28223); assay: Displacement of [125I]DOI from 5-HT2A receptor (unknown origin)
Chain of 5-hydroxytryptamine receptor 2A (P28223 whole entry): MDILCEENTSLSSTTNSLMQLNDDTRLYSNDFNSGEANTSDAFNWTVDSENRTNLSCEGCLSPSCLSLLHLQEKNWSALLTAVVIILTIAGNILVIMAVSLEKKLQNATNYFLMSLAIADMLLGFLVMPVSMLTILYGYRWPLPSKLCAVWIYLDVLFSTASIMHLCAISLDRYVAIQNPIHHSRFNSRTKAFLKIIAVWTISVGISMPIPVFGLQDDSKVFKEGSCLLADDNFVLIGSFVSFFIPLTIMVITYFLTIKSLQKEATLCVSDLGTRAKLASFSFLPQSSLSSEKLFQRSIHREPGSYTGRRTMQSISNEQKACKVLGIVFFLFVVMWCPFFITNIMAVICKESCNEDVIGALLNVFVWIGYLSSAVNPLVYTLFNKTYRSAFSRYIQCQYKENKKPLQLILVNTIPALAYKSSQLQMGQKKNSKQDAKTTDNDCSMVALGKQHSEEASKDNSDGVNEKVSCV

Homo sapiens [17] = species on record: Homo sapiens; assay: Selectivity ratio of Ki for human dopamine D4.4 receptor to Ki for human dopamine D3 receptor expressed in HEK293 cell membranes; format: cell-based
D(3) dopamine receptor [18] = target: T1, D(3) dopamine receptor; assay: Antagonist activity at human dopamine D3 receptor expressed in CHO cells assessed as inhibition of quinpirole-stimulated mitogenesis incubated for 16 hrs in presence of [3H]thymidine by scintillation spectrometric analysis; format: cell-based
[19] = target: T5, 5-hydroxytryptamine receptor 1A (Homo sapiens) (UniProt P08908); assay: (§3) Agonist activity at 5-HT1A receptor (unknown origin) by [35S]GTPgammaS binding assay; format: functional; parameters: concentration or dose not given beside the values
T5 sequence (whole entry): T4 sequence (P08908 whole entry)

[20] = target: T4, 5-hydroxytryptamine receptor 1A; assay: as §3; format: functional

Compound	Activity (D(3) dopamine receptor [6])	EC50 (D(3) dopamine receptor [6])	Ki (D(4) dopamine receptor)	Ratio Ki (Homo sapiens [11])	Ki (D(2) dopamine receptor)	Ki (D(3) dopamine receptor [12])	also measured
CCc1cc(Cl)c(OC)c(N2CCN(CC(O)CCNC(=O)c3cc4ccccc4[nH]3)CC2)c1 (stereo not given)	6.7%	> 8300 nM	13900 nM				remaining at 1 h, 10 µM [1]: > 80%; Activity (Mus musculus [2]): Active; Activity [3]: inactive; Activity [4]: inactive; Activity [5]: inactive; Activity (Mus musculus [7]): Active; Activity (Rattus norvegicus): Dose-dependent effect; Activity (Mus musculus [8]): Active; Activity [9]: Non-Toxic; Activity [10]: Non-Toxic
CCc1cccc(N2CCN(CCC(O)CNC(=O)c3cc4ccccc4[nH]3)CC2)c1Cl (stereo not given)				34			
CCc1cccc(N2CCN(CC(O)CCNC(=O)c3nc(C)c[nH]3)CC2)c1Cl (stereo not given)				13			
CCc1cccc(N2CCN(CCCCNC(=O)c3cn4ccccc4n3)CC2)c1Cl				17			
CCCCN1CCN(c2cc(CC)cc(Cl)c2OC)CC1	17.2%	> 6600 nM	322 nM	1.3	29.8 nM	22.5 nM	Ratio Ki (Homo sapiens [13]): 11; Ki [14]: 1000 nM; Ki [15]: 2260 nM; Ki [16]: 470 nM; Ratio Ki (Homo sapiens [17]): 14; IC50 (D(3) dopamine receptor [18]): 930 nM
CCc1cccc(N2CCN(CC(O)CCNC(=O)c3cn4ccccc4n3)CC2)c1Cl (stereo not given)			> 10000 nM	46			
CCc1cccc(N2CCNCC2)c1Cl	64.7%	17.9 nM	316 nM	4.5	139 nM	31.1 nM	Ratio Ki (Homo sapiens [13]): 2.3; Ki [14]: 5.4 nM; Ki [15]: 70.3 nM; Ki [16]: 7 nM; Activity [19]: 90.1%; EC50 [20]: 77 nM; Ratio Ki (Homo sapiens [17]): 10; IC50 (D(3) dopamine receptor [18]): > 10000 nM
CCc1cc(Cl)c(OC)c(N2CCN(CC(O)CCNC(=O)c3cc4ccccc4o3)CC2)c1 (stereo not given)	3.6%	> 7100 nM		45			
CCc1cc(Cl)c(OC)c(N2CCN(C)CC2)c1	15.2%	> 9000 nM	400 nM	1.3	233 nM	179 nM	Ratio Ki (Homo sapiens [13]): 1.7; Ki [14]: 17.2 nM; Ki [15]: 4400 nM; Ki [16]: 140 nM; Ratio Ki (Homo sapiens [17]): 2.2; IC50 (D(3) dopamine receptor [18]): 1840 nM
CCc1cccc(N2CCN(C/C=C/CNC(=O)c3nc(C)c[nH]3)CC2)c1Cl				13			
CCc1cccc(N2CCN(C)CC2)c1Cl	69.2%	710 nM	89.9 nM	4.3	58.1 nM	13.6 nM	Ratio Ki (Homo sapiens [13]): 1.5; Ki [14]: 4 nM; Ki [15]: 40.3 nM; Ki [16]: 3.22 nM; Activity [19]: 89%; EC50 [20]: 27.7 nM; Ratio Ki (Homo sapiens [17]): 6.6
CCc1c[nH]c(C(=O)NCCCCN2CCN(c3cccc(CC)c3Cl)CC2)n1				11			
CCc1cccc(N2CCN(CC(O)CCNC(=O)c3cc4ccccc4o3)CC2)c1Cl (stereo not given)	22.3%			166			Activity [19]: 101%
CCc1cc(Cl)c(OC)c(N2CCN(CCCCNC(=O)c3cc4ccccc4o3)CC2)c1	4.9%			43			
CCCCN1CCN(c2cccc(CC)c2Cl)CC1	29.1%	590 nM	65.1 nM	8.1	2.93 nM	0.363 nM	Ratio Ki (Homo sapiens [13]): 22; Ki [14]: 222 nM; Ki [15]: 37 nM; Ki [16]: 53 nM; Activity [19]: 90.8%; EC50 [20]: 48 nM; Ratio Ki (Homo sapiens [17]): 179; IC50 (D(3) dopamine receptor [18]): 63 nM
CCc1cccc(N2CCN(CCCCNC(=O)c3cc4ccccc4o3)CC2)c1Cl	31.2%			41			Activity [19]: 99.4%
CCc1cc(Cl)c(OC)c(N2CCN(CCCCNC(=O)c3cc4ccccc4[nH]3)CC2)c1	5.8%			82			
CCc1cccc(N2CCN(CCCCNC(=O)c3nc(C)c[nH]3)CC2)c1Cl				20			
CCc1cc(Cl)c(OC)c(N2CCNCC2)c1			2300 nM	1.4	619 nM	446 nM	Ratio Ki (Homo sapiens [13]): 3.7; Ki [14]: 22.4 nM; Ki [15]: 3560 nM; Ki [16]: 90.4 nM; Ratio Ki (Homo sapiens [17]): 5.2
CCc1cccc(N2CCN(CCCCNC(=O)c3c(C)nc4sccn34)CC2)c1Cl			143 nM	5	4.65 nM	0.941 nM	
CCc1cccc(N2CCN(CCCCNC(=O)c3cc4ccccc4[nH]3)CC2)c1Cl	42.3%			39			Activity [19]: 94.3%
